Experimental data from ChEMBL document CHEMBL1146113, “Synthesis and SAR of heteroaryl-phenyl-substituted pyrazole derivatives as highly selective and potent canine COX-2 inhibitors” (Bioorg Med Chem Lett, 2006).

Legend:
[1] = biological target: T1, Prostaglandin G/H synthase 1 (Canis lupus familiaris, UniProt Q8HZR1); experiment: Inhibition of COX1 in canine whole blood
T1 sequence (Q8HZR1 whole entry): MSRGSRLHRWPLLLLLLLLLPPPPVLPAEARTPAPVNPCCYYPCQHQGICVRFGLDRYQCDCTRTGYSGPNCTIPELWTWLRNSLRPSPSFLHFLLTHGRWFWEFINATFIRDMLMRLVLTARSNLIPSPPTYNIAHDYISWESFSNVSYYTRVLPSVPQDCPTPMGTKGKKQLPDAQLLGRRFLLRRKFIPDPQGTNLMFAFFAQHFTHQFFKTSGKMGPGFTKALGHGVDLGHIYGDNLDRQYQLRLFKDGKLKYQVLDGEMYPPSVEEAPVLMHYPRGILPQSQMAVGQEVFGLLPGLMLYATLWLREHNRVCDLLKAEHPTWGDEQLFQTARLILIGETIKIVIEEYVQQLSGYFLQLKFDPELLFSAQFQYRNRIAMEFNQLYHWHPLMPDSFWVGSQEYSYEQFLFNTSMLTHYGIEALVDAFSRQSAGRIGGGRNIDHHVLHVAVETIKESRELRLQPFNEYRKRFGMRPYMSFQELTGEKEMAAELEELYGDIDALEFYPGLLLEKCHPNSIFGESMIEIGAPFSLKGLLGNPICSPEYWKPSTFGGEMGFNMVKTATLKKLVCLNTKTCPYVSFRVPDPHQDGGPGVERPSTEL
Procedure, shortened: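 Canine whole blood incubated with drug for 1 h at 37 °C, with drug-free samples as maximum TXB2 controls. EDTA (0.3% final) then added and serum collected and frozen. COX-1 activity read as TXB2 production by EIA, with samples diluted 1/10,000.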

Canis lupus familiaris = species on record: Canis lupus familiaris; experiment: Selectivity for COX2 over COX1
Cyclooxygenase-2 = biological target: T2, Cyclooxygenase-2 (Canis lupus familiaris, UniProt Q8SPQ9); experiment: Inhibition of COX2 in canine whole blood; type: tissue-based
T2 sequence (Q8SPQ9 whole entry): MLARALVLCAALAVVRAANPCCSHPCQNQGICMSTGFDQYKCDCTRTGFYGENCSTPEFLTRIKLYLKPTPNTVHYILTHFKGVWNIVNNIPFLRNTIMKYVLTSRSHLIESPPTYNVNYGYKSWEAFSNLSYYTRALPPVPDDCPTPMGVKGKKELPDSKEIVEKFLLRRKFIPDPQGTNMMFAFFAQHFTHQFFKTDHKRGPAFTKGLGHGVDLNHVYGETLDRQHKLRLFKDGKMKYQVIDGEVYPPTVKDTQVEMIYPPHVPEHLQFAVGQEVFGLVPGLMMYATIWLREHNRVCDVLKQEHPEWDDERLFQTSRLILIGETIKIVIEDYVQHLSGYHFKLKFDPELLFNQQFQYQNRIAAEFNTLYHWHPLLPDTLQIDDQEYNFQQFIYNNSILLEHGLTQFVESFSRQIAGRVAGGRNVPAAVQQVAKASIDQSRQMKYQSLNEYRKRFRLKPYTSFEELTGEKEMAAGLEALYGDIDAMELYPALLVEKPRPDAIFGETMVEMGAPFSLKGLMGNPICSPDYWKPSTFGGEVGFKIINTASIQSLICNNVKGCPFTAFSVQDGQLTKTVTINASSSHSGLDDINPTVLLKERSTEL
Procedure, shortened: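 Heparinized canine whole blood incubated overnight at 37 °C with drug plus LPS to stimulate PGE2. LPS-only controls gave maximum PGE2 and vehicle-only controls gave background. EDTA (0.3% final) then added and plasma collected and frozen. PGE2 measured by EIA, with samples diluted 1/1000.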

[2] = Oral bioavailability in dog; type: ADME, organism-based, Canis lupus familiaris; settings: in vivo
[3] = Half life in dog; type: ADME, organism-based, Canis lupus familiaris; settings: in vivo

Compound | IC50 [1] [nM] | Ratio IC50 (Canis lupus familiaris) | IC50 (Cyclooxygenase-2) [nM] | bioavailability [2] [%] | half-life [3] [h]
Cc1cc(-c2cc(C(F)(F)F)nn2-c2ccc(S(C)(=O)=O)cn2)ccc1-c1cscn1 | 15500 | 172 | 90 | – | –
CS(=O)(=O)c1ccc(-n2nc(C(F)(F)F)cc2-c2ccc(-c3cscn3)cc2F)nc1 | 22700 | 78 | 290 | – | –
CS(=O)(=O)c1ccc(-n2nc(C(F)(F)F)cc2-c2ccc(-c3ccco3)c(F)c2)nc1 | 27900 | 558 | 50 | – | –
Cc1cc(-c2cc(C(F)(F)F)nn2-c2ccc(S(C)(=O)=O)cn2)ccc1-c1cocn1 | 12700 | 487 | 30 | – | –
CS(=O)(=O)c1ccc(-n2nc(C(F)(F)F)cc2-c2ccc(-c3ccco3)c(C(N)=O)c2)nc1 | 2000 | 4.9 | 410 | – | –
CS(=O)(=O)c1ccc(-n2nc(C(F)(F)F)cc2-c2ccc(-c3ccco3)c(C#N)c2)nc1 | 2000 | 154 | 13 | – | –
CS(=O)(=O)c1ccc(-n2nc(C(F)F)cc2-c2ccc(-c3ccco3)c(Cl)c2)nc1 | 5500 | 550 | 10 | – | –
CS(=O)(=O)c1ccc(-n2nc(C(F)(F)F)cc2-c2ccc(-c3ccco3)c(Cl)c2)nc1 | > 50000 | > 4170 | 12 | 34 | 16.4
CS(=O)(=O)c1ccc(-n2nc(C(F)F)cc2-c2ccc(-c3ccco3)cc2)nc1 | 12000 | 92 | 130 | – | –
CS(=O)(=O)c1ccc(-n2nc(C(F)(F)F)cc2-c2ccc(-c3cncs3)cc2)nc1 | 2700 | 15 | 180 | – | –
Cc1scnc1-c1ccc(-c2cc(C(F)(F)F)nn2-c2ccc(S(C)(=O)=O)cn2)cc1 | – | – | > 500 | – | –
CS(=O)(=O)c1ccc(-n2nc(C(F)(F)F)cc2-c2cccc(-c3cscn3)c2)nc1 | – | – | > 500 | – | –
CS(=O)(=O)c1ccc(-n2nc(C(F)(F)F)cc2-c2ccc(-c3ccco3)cc2)nc1 | 18200 | 759 | 20 | – | –
Cc1cc(-c2cc(C(F)(F)F)nn2-c2ccc(S(C)(=O)=O)cn2)ccc1-c1ccco1 | 3400 | 340 | 10 | – | –
Cc1cc(-c2cc(C(F)(F)F)nn2-c2ccc(S(C)(=O)=O)cn2)ccc1-c1ncco1 | 11100 | 171 | 65 | – | –
CS(=O)(=O)c1ccc(-n2nc(C(F)(F)F)cc2-c2ccc(-c3cscn3)c(Cl)c2)nc1 | 16000 | > 320 | < 50 | – | –
COC(=O)c1cc(-c2cc(C(F)(F)F)nn2-c2ccc(S(C)(=O)=O)cn2)ccc1-c1ccco1 | – | – | > 500 | – | –
CS(=O)(=O)c1ccc(-n2nc(C(F)(F)F)cc2-c2ccc(-c3nccs3)cc2)nc1 | 50000 | 238 | 210 | – | –
Cc1cc(-c2cc(C(F)F)nn2-c2ccc(S(C)(=O)=O)cn2)ccc1-c1cscn1 | 3800 | 200 | 19 | – | –
CS(=O)(=O)c1ccc(-n2nc(C(F)(F)F)cc2-c2ccc(-c3cscn3)cc2)nc1 | > 50000 | > 313 | 160 | – | –
CS(=O)(=O)c1ccc(-n2nc(C(F)F)cc2-c2ccc(-c3ccco3)c(F)c2)nc1 | 5000 | 83 | 60 | – | –
CS(=O)(=O)c1ccc(-n2nc(C(F)(F)F)cc2-c2ccc(-c3nccs3)c(C#N)c2)nc1 | 23400 | 212 | 110 | – | –
